Screening results from PubChem BioAssay.
RORa activator: RORA (human) activation. CHO-K1 Gal4-RORA LBD luciferase reporter, luminescence; percent increase over mock-subtracted basal signal. P35398. actives 1.5% (n = 65,000). AID 560. activation, % at 10 µM;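 active = activation above the mean of all tested compounds plus 3 SD, cut at about 49% in these data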;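 note: 0% = DMSO-treated RORA cells and 100% = added signal equal to DMSO minus mock-transfected cells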
JNK3 inh: inhibitors of human JNK3 kinase; actives 0.61% (n = 60,000); AID 746; purified JNK3 kinase activity, HTS; P53779; inhibition, % at 8 µM; in the data active = inhibition above about 17%;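 note: 0% = DMSO and 100% = reference inhibitor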
Target sequence (P53779 whole entry, looked up): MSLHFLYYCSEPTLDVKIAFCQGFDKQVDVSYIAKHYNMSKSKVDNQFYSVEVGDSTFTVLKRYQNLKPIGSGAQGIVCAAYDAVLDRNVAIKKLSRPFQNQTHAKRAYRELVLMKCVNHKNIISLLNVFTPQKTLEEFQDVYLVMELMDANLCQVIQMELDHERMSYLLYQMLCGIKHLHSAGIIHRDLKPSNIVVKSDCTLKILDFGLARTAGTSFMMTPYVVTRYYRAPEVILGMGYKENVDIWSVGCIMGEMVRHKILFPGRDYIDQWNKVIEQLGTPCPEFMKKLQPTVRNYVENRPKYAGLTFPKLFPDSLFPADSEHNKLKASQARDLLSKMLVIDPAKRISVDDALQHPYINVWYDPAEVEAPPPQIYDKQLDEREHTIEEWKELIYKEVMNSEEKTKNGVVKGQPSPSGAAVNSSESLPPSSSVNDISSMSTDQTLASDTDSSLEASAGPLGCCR
HEK293 NFkB inh: lowers PMA/ionomycin-induced NF-kB signal in HEK293 cells; HEK-293 NF-kB luciferase reporter, luminescence; inhibition, % at 3 µM; actives 0.21% (n = 62,000); AID 465;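 active = inhibition above the mean of all tested compounds plus 3 SD, cut at about 40% in these data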;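 note: 0% = stimulated DMSO wells and 100% = 10 µM reference inhibitor 5653914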
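Timing: 1 h pretreatment, 16 h stimulation, 37 °C; system: HEK-293 cells with stable firefly luciferase reporter driven by four HIV NF-kB elements; doses: 3 µM once, 0.30% DMSO; measured by: luciferase luminescence; control set: DMSO and 10 µM reference inhibitor; repeats: single test; reagent: PMA plus ionomycin mix as NF-kB-activating stimulus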
SF-1 act: activates the human nuclear receptor SF-1; Q13285; CHO-K1 Gal4-SF-1 LBD luciferase reporter; % increase over DMSO SF-1-specific signal; activation, % at 10 µM; actives 1.9% (n = 65,000); AID 522;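 active = activation above the mean activation of all tested compounds plus 3 SD, cut at about 50% in these data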
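Test system: CHO-K1 cells with Gal4–hSF-1 LBD chimera plus Gal4-driven luciferase; Input: 4,000 cells/well; Compound: 10 µM only; Times: 20 h compound treatment, 37 °C; Measured by: steady-glow luciferase luminescence, read after 15 min reagent incubation; Measure: percent activation versus DMSO; Control set: DMSO and mock-transfected background; Replicates: one test per compound.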
D1 mod: allosterically modulates the human D1 dopamine receptor; P21728; HEK293 D1, CRE-luciferase, dopamine EC30 potentiation; actives deviate in either direction; B-score at 10 µM; actives 5.9% (n = 58,000); AID 641;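 active = luminescence count or its row- and column-corrected plate score outside the 99.7% band of the plate's sample wells, on either side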
* = called active by the depositor; . = no result shown. Sampled rows, rich in hits. Any-hit rate of the full collection: about 7.9%.

SMILES	RORa activator	JNK3 inh	HEK293 NFkB inh	SF-1 act	D1 mod
COc1cccc(-c2nn(C)c3sc(C(=O)Nc4ccc5c(c4)OCCO5)cc23)c1	56.5*	12.9	7.4	80.1*	-0.403
COCCn1c(CCC(=O)O)nc2c1c(=O)[nH]c(=O)n2CC(C)C	-5.1	0.9	9.8	-16.2	-1.21
COC(=O)CNc1c(-c2ccccn2)nc2ccc(Br)cn12	59.8*	.	-28.0	69.3*	-1.71
Cc1occc1-c1nnc(SCC(=O)Nc2ccccc2N2CCCCC2)n1C	-1.8	8.8	5.1	-19.4	-0.0651
CCCCSc1nnc(-c2c[nH]c3ccccc23)n1C	32.4	-3.5	-10.0	56.9*	-0.0569
Cn1c(NC(=O)C2CC2)cc(=O)n(C)c1=O	-11.4	0.6	15.5	-19.2	-0.746
COc1cccc(-c2nc(CSCC(=O)N3CCc4ccccc43)c(C)o2)c1	-18.0	4.3	5.5	2.0	0.811
COC(=O)c1sccc1NC(=O)c1ccc(Cl)s1	-3.8	-0.5	1.3	1.0	1.73
CCc1nc(NC2CCCCC2)c(C#N)c2c1COC(C)(C)C2	5.5	-7.0	.	-5.9	.
CCN(Cc1ccccc1)C(=O)CCCOc1ccccc1	58.0*	-3.2	4.4	31.5	0.51
CCOc1ccc(OCC)c(NC(=O)C2CCCN2S(=O)(=O)c2cccc3cccnc23)c1 (stereo not given)	5.5	6.9	5.2	57.7*	1.43
C=COC(=O)CSc1nc(-c2cccs2)ccc1C#N	40.3	-1.2	.	69.2*	0.0429
C=CCn1c(SCC(=O)OCc2ccccc2)nc2c1c(=O)n(C)c(=O)n2C	-0.3	5.1	18.6	-1.7	-0.545
O=C(Nc1ccc2c(c1)OCO2)c1cnc2n(c1=O)CCS2	36.3	-0.6	-34.9	62.3*	-0.543
c1ccc(-c2noc(-c3ccncc3)n2)nc1	34.7	3.4	-35.8	14.2	-1.23
CC(C)OCCCNc1nc2c([nH]1)c(=O)n(C)c(=O)n2C	-18.9	2.7	-7.9	2.9	-0.169
CCOC(=O)N1CCN(C(=O)C2CCN(S(=O)(=O)c3ccc(Br)s3)CC2)CC1	-23.2	.	1.1	-7.8	-0.103
Oc1ccccc1-c1cc(-c2ccc3c(c2)OCCO3)n[nH]1	55.0*	.	-47.4	36.4	.
Cn1c(C(=O)N2CCc3ccccc3C2)cc2oc3ccccc3c21	21.8	-0.7	2.2	57.4*	.
O=C1CN(C(=O)OCc2ccccc2)c2ccccc2N1	51.1*	.	-10.1	47.4	2.38
CCOC(=O)CNC(=O)Cn1cnc2c(nnn2-c2cccc(Cl)c2)c1=O	-20.0	4.7	2.4	-3.5	-0.382
Cc1cc(C)cc(N(CC(=O)NC2CCC(C)CC2)S(=O)(=O)c2c(C)noc2C)c1 (stereo not given)	5.6	4.2	-14.6	-8.9	-0.0508
COc1cc(OC)cc(-c2cc3nc4c(c(N5CCN(c6cnccn6)CC5)n3n2)CCCC4)c1	27.2	3.3	-5.9	19.4	-3.35*
CCCCOC(=O)C(C)Oc1ccc(=O)n(-c2ccccc2)n1 (stereo not given)	57.3*	-6.2	9.0	3.5	-0.768
COc1cc(SC)ccc1C(=O)Nc1ccc2c(c1)OCCO2	13.7	-4.5	-50.1	13.0	-4.19*
SMILES	RORa activator	JNK3 inh	HEK293 NFkB inh	SF-1 act	D1 mod
COc1cc(C2C3C(=O)N(c4ccccc4)C(=O)C3ON2c2ccccc2)cc(OC)c1OC (stereo not given)	-16.1	-3.5	10.4	-8.1	0.53
O=C(O)c1ccccc1C(=O)NCc1ccccc1	.	.	.	.	1.53
Brc1ccccc1-c1nnc(CSc2nnc3sc4ccccc4n23)o1	4.8	.	9.9	21.5	0.937
Clc1ccccc1OCCCCN1CCCC1	-4.0	-2.7	15.5	-21.0	-1.48
Cc1cc(C)cc(-n2nnc(C(=O)NCc3ccco3)c2N)c1	10.2	1.5	8.4	11.9	0.425
O=C1N2c3ccccc3CCc3cccc(c32)C1(O)C(F)(F)F (stereo not given)	-6.8	-5.7	11.6	-11.6	-2.74*
Brc1cccc(-c2nc(-c3ccncc3)no2)c1	47.1	-7.3	-0.2	60.3*	-0.0369
COc1ccccc1N1CCN(c2nc(N)c(C#N)c(CC#N)c2C#N)CC1	5.1	.	15.4	-1.1	.
Cc1cc(NO)nc(-c2ccc(Br)cc2)n1	59.3*	-4.3	-19.9	63.9*	0.82
Oc1c(C(c2cccc(F)c2)N2CCN(Cc3ccccc3)CC2)sc2ncnn12 (stereo not given)	21.4	5.9	-10.8	30.6	0.78
c1ccc(-c2noc(-c3ccc4ccccc4c3)n2)nc1	-91.5	-3.4	75.1*	-91.4	-4.39*
CCOc1ccc(-c2nnc3n2N=C(c2ccc(OC)cc2)CS3)cc1	11.4	.	8.5	23.7	.
CC1(C)CC(=O)C2=C(C1)N(c1cccc(O)c1)C1=C(C2)C(=O)CC(C)(C)C1	5.5	1.6	20.8	6.0	5.55*
N#Cc1ccsc1NC(=O)COc1ccc(-c2nnco2)cc1	-10.5	-2.0	7.1	26.8	0.326
COc1ccc2c(c1)[nH]c1c(=O)n(CC3CCCO3)cnc12 (stereo not given)	16.8	9.9	.	50.8*	-0.304
Cc1ccc(-n2ncc3c2ncn2c(C)nnc32)cc1C	59.5*	1.5	-44.9	20.7	-2.05
O=C(Nc1ccc(Cl)c(Cl)c1)N1CC=CCC1	57.8*	6.3	-25.1	55.4*	-0.291
Cc1nn(-c2nc3ccccc3[nH]2)c(N)c1-c1ccccc1	54.3*	5.4	-77.0	31.2	-3.94
Cc1ccc(-c2nn(-c3ccccc3)cc2C(=O)N2CCOCC2)cc1	-1.6	2.0	3.6	6.1	-4.04*
Cc1ccc(-n2ncc3c(N4CCN(c5ccccc5)CC4)ncnc32)c(C)c1	-48.6	-5.9	.	-25.4	-3.97*
CCN(CC)C(=O)CSc1nnc(-c2ccccn2)n1-c1ccc(C)c(C)c1	-1.1	2.9	0.2	-13.9	-0.0255
COc1ccccc1C1/C(=C(/O)c2cnn(-c3ccccc3)c2C)C(=O)C(=O)N1CCN(C)C (stereo not given)	-9.8	0.8	.	6.7	0.399
O=C(Nc1ccc(Cl)cn1)c1cccc(F)c1	105.0*	8.4	-1.8	95.2*	0.0414
COC(=O)Nc1nc2ccc(C(=O)c3ccccc3)cc2[nH]1	-7.6	20.9*	.	-40.0	1.84
COC(=O)c1oc2ccc(Br)cc2c1NC(=O)CCCN1C(=O)c2ccccc2C1=O	-1.2	3.9	17.6	-10.2	0.468
SMILES	RORa activator	JNK3 inh	HEK293 NFkB inh	SF-1 act	D1 mod
COc1ccc(-c2csc(N3CCC(C(N)=O)(N4CCCCC4)CC3)n2)cc1	-1.8	-14.1	5.4	-8.8	-0.421
Cc1cccc(NC(=O)c2cnc3n(c2=O)CCS3)c1	75.8*	-0.5	-21.1	24.4	0.426
Cc1cc2oc(C(=O)N(Cc3ccco3)C3CCS(=O)(=O)C3)cc(=O)c2cc1Cl (stereo not given)	0.1	1.8	14.0	-4.0	0.982
CCOC(=O)Cc1csc(SCC(=O)c2c(N)n(CC(C)C)c(=O)n(C)c2=O)n1	0.7	-0.4	21.1	-5.9	-3.88*
COc1ccc(Nc2cc(C)nc3ccccc23)cc1	-1.9	4.0	.	-3.0	-2.98
Cc1cc(S(=O)(=O)N2CCN(Cc3ccc4c(c3)OCO4)CC2)cc(C)c1N1CCCC1=O	-19.4	-3.6	11.2	-16.0	-4.63*
O=C(Nc1ccc2c(c1)OCCO2)c1cnc2n(c1=O)CCS2	88.1*	-1.0	-36.3	91.0*	-1.02
